Experimental data as given in ChEMBL document CHEMBL5653622 (Oncotarget, 2016).
Active and inactive are the calls of the source. The calls are words filed in the database; no cut-off is given here.

How the values were obtained:
[1] = target: Interleukin-1 receptor-associated kinase 1 (Homo sapiens) (UniProt P51617); test: Inhibition of human IRAK1 assessed as remaining activity at 10 uM in presence of ATP by radiometric kinase assay relative to control
Mus musculus [2] = test: In vivo inhibition of CHK1 in CRTac:Ncr-Fox1 mouse xenografted with human HT-29 cells assessed as reduction of phosphorylation of CHK1 on S296 at 50 mg/kg, po administered for 24 hrs by Western blotting analysis; format: functional, organism-based
How it was run: (§1)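 HT29 s.c. xenografts in female athymic nude mice. Single gemcitabine dose 100mg/kg i.v. on day 0, then one inhibitor dose 50 or 100mg/kg p.o. (DPTW vehicle) 24h later. Tumors taken 24h after the last dose, western blotted, and signals quantified by normalizing to GAPDH.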

[3] = Toxicity in Emu-Myc driven transgenic mouse transplant model of B-cell lymphoma assessed as change in body weight at 150 mg/kg, po administered for 9 days; format: organism-based; conditions: in vivo, 216 h, time 9 day
[4] = Toxicity in Emu-Myc driven transgenic mouse transplant model of B-cell lymphoma assessed as reduction in weight of lung at 150 mg/kg, po administered for 9 days; format: organism-based; conditions: in vivo, 216 h, time 9 day
[5] = Toxicity in Emu-Myc driven transgenic mouse transplant model of B-cell lymphoma assessed as reduction in weight of kidney at 150 mg/kg, po administered for 9 days; format: organism-based; conditions: in vivo, 216 h, time 9 day
[6] = target: Dual specificity testis-specific protein kinase 1 (Homo sapiens) (UniProt Q15569); test: Inhibition of human TESK1 assessed as remaining activity at 10 uM in presence of ATP by radiometric kinase assay relative to control
[7] = target: Serine/threonine-protein kinase STK11 (Homo sapiens) (UniProt Q15831); test: Inhibition of human LKB1 assessed as remaining activity at 10 uM in presence of ATP by radiometric kinase assay relative to control
[8] = Toxicity in Emu-Myc driven transgenic mouse transplant model of B-cell lymphoma assessed as change in body temperature at 150 mg/kg, po administered for 9 days; format: organism-based; conditions: in vivo, 216 h, time 9 day
[9] = target: Protein kinase C zeta type (Homo sapiens) (UniProt Q05513); test: Inhibition of human PKCz assessed as remaining activity at 10 uM in presence of ATP by radiometric kinase assay relative to control
[10] = target: RAC-beta serine/threonine-protein kinase (Homo sapiens) (UniProt P31751); test: Inhibition of human PKBb assessed as remaining activity at 10 uM in presence of ATP by radiometric kinase assay relative to control
[11] = target: Glycogen synthase kinase-3 beta (Homo sapiens) (UniProt P49841); test: Inhibition of human GSK3b assessed as remaining activity at 10 uM in presence of ATP by radiometric kinase assay relative to control
[12] = target: Vascular endothelial growth factor receptor 1 (Homo sapiens, UniProt P17948); test: Inhibition of VEGFR1 (unknown origin) by FRET based Z-LYTE kinase assay
[13] = target: Serine/threonine-protein kinase N2 (Homo sapiens) (UniProt Q16513); test: Inhibition of human PRK2 assessed as remaining activity at 10 uM in presence of ATP by radiometric kinase assay relative to control
SW-620 = test: Induction of apoptosis in human SW620 cells assessed as increased in cleaved PARP in presence of gemcitabine by Western blotting analysis; format: functional, cell-based
[14] = target: Mitogen-activated protein kinase 9 (Homo sapiens) (UniProt P45984); test: Inhibition of human JNK2 assessed as remaining activity at 10 uM in presence of ATP by radiometric kinase assay relative to control
[15] = target: Protein kinase C alpha type (Homo sapiens) (UniProt P17252); test: Inhibition of human PKCa assessed as remaining activity at 10 uM in presence of ATP by radiometric kinase assay relative to control
[16] = target: NUAK family SNF1-like kinase 1 (Homo sapiens, UniProt O60285); test: Inhibition of human NUAK1 by FRET based Z-LYTE kinase assay
Mus musculus [17] = test: In vivo inhibition of CHK1 in CRTac:Ncr-Fox1 mouse xenografted with human HT-29 cells assessed as reduction of phosphorylation of CHK1 on S317 at 50 to 100 mg/kg, po administered for 24 hrs by Western blotting analysis; format: functional, organism-based; conditions: dose 50-100 mg/kg; how it was run: as §1
[18] = target: Serine/threonine-protein kinase TBK1 (Homo sapiens) (UniProt Q9UHD2); test: Inhibition of human TBK1 assessed as remaining activity at 10 uM in presence of ATP by radiometric kinase assay relative to control
[19] = target: Ribosomal protein S6 kinase alpha-3 (Homo sapiens, UniProt P51812); test: Inhibition of human RSK2 at 10 uM in presence of ATP by radiometric kinase assay relative to control
[20] = target: Receptor tyrosine-protein kinase erbB-4 (Homo sapiens) (UniProt Q15303); test: Inhibition of human HER4 assessed as remaining activity at 10 uM in presence of ATP by radiometric kinase assay relative to control
Mus musculus [21] = test: In vivo inhibition of total CHK1 in CRTac:Ncr-Fox1 athymic mouse xenografted with human Calu-6 cells at 150 mg/kg, po in presence of gemcitabine and carboplatin by Western blotting analysis; format: functional, organism-based
How it was run: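 Female CRTac:Ncr-Fox1(nu) athymic mice carried s.c. Calu6 xenografts. Tumors were taken 6h after the last inhibitor dose, lysed in CHAPS buffer, and immunoblotted with GAPDH as loading control.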

[22] = target: MAP/microtubule affinity-regulating kinase 3 (Homo sapiens, UniProt P27448); test: Inhibition of human MARK3 at 10 uM in presence of ATP by radiometric kinase assay relative to control
[23] = target: AMP-activated protein kinase (AMPK) alpha-1/beta-1/gamma-1 (Homo sapiens, UniProt P54619+Q13131+Q9Y478); test: Inhibition of AMPK alpha1/beta1/gamma1 (unknown origin) by FRET based Z-LYTE kinase assay; format: protein-complex assay
HT-29 = test: Induction of cell cycle arrest in etoposide induced human HT-29 cells assessed as decrease in accumulation of cells at G2/M phase at 1 to 5 uM incubated for 24 hrs by BrdU and PI staining based flow cytometry analysis; format: functional; conditions: dose 1-5 µM
How it was run: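 HT29 cells exposed for 24h, stained with bromodeoxyuridine and propidium iodide, and cell-cycle distribution measured by flow cytometry.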

Sequence of Mitogen-activated protein kinase 9 (Homo sapiens) (P45984 whole entry, looked up): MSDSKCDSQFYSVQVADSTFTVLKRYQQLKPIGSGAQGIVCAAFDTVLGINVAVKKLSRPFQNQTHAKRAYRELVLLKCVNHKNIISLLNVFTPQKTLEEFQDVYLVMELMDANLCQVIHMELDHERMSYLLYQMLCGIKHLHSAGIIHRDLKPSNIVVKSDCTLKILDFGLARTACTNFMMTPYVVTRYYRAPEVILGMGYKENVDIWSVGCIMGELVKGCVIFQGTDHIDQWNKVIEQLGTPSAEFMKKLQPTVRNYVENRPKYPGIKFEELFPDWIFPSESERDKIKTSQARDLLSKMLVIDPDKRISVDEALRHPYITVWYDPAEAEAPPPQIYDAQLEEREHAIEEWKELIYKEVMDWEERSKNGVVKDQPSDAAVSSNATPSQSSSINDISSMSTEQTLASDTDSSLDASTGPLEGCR
Sequence of Interleukin-1 receptor-associated kinase 1 (Homo sapiens) (P51617 whole entry, looked up): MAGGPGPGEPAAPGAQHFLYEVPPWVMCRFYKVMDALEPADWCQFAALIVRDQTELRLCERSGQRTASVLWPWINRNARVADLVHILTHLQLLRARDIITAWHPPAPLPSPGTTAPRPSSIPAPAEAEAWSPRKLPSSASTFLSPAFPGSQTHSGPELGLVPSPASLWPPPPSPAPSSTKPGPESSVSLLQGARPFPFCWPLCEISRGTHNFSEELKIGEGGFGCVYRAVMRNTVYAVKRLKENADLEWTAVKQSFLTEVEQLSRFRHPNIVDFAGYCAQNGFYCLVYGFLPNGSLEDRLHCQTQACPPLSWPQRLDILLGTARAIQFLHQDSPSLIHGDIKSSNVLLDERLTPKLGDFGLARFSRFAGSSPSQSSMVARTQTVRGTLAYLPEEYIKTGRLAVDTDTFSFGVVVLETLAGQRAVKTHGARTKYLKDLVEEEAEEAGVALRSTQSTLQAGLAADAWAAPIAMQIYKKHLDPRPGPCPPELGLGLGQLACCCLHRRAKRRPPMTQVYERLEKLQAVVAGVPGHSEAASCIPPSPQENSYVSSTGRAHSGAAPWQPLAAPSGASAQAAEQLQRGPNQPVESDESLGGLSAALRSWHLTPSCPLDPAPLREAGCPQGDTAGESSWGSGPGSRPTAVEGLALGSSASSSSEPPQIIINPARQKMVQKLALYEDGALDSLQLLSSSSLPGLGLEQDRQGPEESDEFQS
Sequence of NUAK family SNF1-like kinase 1 (O60285 whole entry): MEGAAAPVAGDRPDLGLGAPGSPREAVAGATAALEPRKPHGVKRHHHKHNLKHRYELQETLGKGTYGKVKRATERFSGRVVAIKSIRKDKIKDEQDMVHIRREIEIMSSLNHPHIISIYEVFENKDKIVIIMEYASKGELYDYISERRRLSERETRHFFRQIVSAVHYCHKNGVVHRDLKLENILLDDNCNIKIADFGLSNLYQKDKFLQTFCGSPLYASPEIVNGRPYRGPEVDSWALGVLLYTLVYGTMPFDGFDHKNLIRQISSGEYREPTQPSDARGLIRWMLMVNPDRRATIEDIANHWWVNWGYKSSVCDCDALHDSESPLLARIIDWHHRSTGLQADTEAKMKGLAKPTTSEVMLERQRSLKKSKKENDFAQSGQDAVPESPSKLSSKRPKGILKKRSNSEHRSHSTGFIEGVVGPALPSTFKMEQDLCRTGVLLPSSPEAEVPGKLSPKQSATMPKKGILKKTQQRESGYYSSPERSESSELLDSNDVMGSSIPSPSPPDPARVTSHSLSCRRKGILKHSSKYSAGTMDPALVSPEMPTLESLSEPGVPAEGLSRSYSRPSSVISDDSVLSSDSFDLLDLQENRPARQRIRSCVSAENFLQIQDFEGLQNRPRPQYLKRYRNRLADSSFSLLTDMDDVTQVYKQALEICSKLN
Sequence of RAC-beta serine/threonine-protein kinase (Homo sapiens) (P31751 whole entry): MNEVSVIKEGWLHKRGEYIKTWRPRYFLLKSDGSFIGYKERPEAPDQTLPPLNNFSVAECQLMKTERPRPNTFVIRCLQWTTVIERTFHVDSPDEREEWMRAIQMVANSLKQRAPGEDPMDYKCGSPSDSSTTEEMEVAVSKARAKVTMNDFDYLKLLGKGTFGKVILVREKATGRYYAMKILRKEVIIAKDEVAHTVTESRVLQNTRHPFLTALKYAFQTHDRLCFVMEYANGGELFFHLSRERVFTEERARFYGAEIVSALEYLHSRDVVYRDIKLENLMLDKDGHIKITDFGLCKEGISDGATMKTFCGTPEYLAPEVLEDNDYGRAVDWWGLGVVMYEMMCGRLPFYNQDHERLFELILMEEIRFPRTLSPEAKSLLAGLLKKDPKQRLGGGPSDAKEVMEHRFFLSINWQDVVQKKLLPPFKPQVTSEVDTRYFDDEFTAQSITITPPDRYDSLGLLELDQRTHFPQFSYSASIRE
Sequence of Dual specificity testis-specific protein kinase 1 (Homo sapiens) (Q15569 whole entry, looked up): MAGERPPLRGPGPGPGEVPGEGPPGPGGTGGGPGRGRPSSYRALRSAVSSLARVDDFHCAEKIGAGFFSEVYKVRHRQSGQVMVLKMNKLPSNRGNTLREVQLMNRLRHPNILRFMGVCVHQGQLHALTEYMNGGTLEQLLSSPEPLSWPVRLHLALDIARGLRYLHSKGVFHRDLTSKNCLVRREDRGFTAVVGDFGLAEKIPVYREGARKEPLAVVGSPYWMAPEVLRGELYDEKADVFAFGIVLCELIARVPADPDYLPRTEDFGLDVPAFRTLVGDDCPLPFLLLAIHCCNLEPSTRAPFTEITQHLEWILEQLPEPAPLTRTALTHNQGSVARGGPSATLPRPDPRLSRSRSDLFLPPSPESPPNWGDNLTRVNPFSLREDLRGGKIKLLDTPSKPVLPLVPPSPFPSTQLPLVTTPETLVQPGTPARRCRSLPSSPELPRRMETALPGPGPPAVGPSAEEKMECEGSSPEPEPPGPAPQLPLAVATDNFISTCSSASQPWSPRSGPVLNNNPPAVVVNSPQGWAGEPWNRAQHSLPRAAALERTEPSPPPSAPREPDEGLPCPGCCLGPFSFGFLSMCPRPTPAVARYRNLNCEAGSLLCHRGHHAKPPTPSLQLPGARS
Sequence of Vascular endothelial growth factor receptor 1 (P17948 whole entry): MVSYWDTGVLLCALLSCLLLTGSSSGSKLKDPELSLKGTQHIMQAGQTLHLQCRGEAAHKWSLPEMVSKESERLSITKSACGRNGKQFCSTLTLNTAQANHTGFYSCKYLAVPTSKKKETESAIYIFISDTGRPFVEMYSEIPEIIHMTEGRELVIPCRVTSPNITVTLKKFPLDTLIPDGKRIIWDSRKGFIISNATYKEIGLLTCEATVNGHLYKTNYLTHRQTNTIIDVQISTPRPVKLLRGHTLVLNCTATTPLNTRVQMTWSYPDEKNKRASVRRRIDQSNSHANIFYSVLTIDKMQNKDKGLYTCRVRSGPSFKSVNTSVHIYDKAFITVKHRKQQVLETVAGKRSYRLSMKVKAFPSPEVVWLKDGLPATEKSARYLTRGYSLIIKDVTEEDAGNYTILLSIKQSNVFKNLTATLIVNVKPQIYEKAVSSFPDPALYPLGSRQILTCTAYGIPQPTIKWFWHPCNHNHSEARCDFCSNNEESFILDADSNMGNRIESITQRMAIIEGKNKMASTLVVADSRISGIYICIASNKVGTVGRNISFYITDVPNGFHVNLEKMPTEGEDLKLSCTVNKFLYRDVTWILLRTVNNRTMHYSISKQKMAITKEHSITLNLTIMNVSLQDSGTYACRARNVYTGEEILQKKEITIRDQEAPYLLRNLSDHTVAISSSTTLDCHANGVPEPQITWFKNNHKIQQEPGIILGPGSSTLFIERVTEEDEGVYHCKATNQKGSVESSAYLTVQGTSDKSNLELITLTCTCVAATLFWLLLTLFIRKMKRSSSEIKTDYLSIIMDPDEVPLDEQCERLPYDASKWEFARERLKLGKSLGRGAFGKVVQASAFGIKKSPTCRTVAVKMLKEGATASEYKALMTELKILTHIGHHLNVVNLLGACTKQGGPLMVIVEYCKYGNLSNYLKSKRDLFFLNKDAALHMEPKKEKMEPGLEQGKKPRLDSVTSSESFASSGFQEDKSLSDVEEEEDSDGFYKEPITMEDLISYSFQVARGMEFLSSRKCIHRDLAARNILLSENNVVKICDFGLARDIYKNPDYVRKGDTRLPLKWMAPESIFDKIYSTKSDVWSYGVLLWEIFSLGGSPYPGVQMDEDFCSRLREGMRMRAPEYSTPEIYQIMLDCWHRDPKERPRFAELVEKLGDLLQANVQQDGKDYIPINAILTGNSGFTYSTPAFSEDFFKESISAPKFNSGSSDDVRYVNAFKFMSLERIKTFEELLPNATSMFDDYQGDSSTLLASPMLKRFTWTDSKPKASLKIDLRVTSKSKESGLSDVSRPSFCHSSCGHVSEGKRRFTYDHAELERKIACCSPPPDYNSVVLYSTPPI

Activity [1]: 38%
Activity [6]: 101%
Activity [7]: 44%
Activity [9]: 92%
Activity [10]: 100%
Activity [11]: 47%
IC50 [12]: 15.8 µM
Activity [13]: 67%
Activity [14]: 107%
Activity [15]: 82%
IC50 [16]: 0.711 µM
Activity [18]: 71%
inhibition [19]: 81%
Activity [20]: 110%
inhibition [22]: 87%
IC50 [23]: 2.97 µM
Compound: N#Cc1cnc(Nc2cc(NC[C@H]3CNCCO3)c(C(F)(F)F)cn2)cn1 [SRA-737]
Activity (Mus musculus [2]): Active
Activity [3]: Non-Toxic
Activity [4]: Toxic
Activity [5]: Toxic
Activity [8]: Non-Toxic
Activity (SW-620): Active
Activity (Mus musculus [17]): inactive
inhibition (Mus musculus [21]): Active
Activity (HT-29): Active
